Screening results as filed in PubChem BioAssay.
A selection: hits, their analogues and other compounds. The true share with any hit is near 3.1%.
KCNK3 block: human KCNK3 channel inhibition, primary screen | B-score at 10 µM | hit rate 0.84% among 340,000 | CHO-KCNK3 thallium flux, FluxOR fluorescence; active compounds read low | O14649;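 active = B-score under library mean minus 4 SD, starting fluorescence ratio at most library mean plus 5 SD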;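 note: more negative B-score means stronger inhibition of thallium flux through KCNK3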
Target sequence (O14649 whole entry, looked up): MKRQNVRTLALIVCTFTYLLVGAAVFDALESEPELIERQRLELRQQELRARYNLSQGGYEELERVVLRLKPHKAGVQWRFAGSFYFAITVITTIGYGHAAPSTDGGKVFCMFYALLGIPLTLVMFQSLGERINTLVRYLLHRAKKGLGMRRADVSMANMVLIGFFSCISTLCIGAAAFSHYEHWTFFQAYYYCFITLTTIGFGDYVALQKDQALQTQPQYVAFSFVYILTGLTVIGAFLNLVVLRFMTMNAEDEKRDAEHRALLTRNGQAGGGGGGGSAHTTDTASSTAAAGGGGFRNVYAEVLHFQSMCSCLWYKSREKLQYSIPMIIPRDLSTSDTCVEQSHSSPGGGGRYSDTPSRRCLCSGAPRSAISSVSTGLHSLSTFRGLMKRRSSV
KCNQ1 inh: human KCNQ1 channel inhibition. B-score at 10 µM. hit rate 1.3% among 310,000. CHO-K1 KCNQ1, FluxOR thallium flux fluorescence; active compounds read high;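 active = compounds whose thallium flux B-score, printed positive for inhibition, exceeds three library SD while starting fluorescence stays within three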;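 note: channel opened by potassium depolarization with thallium stimulus after 20 min compound exposure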
hERG rescue: compounds protecting human hERG from proarrhythmic drug block. Q12809. activation (rescue from dofetilide block), less the hit threshold, % at 10 µM. hit rate 0.51% among 310,000. CHO-hERG, FluxOR thallium flux, dofetilide IC70 present;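 active = activation above the mean of controls blocked by dofetilide plus 5 SD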;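 note: thallium influx through hERG after potassium depolarization seen as dye fluorescence rise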
KCNK9 inh: human KCNK9 channel inhibition | Q9NPC2 | HEK293 KCNK9, FluxOR thallium flux fluorescence; active compounds read low | B-score at 10 µM | hit rate 1.2% among 310,000;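 active = ratio B-score over 3 SD below the library mean, with starting fluorescence within 5 SD of its mean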;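 note: negative B-score means less thallium flux so channel inhibition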
KCNQ1 pot: potentiators or activators of human KCNQ1 potassium channel | P51787 | CHO-K1 KCNQ1, thallium flux FluxOR fluorescence; active compounds read high | B-score at 10 µM | hit rate 0.35% among 310,000;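 active = fluorescence ratio B-score, a plate-corrected score, at least three library SD, with initial intensity B-score within 5 SD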
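Assay system: CHO-K1 cells stably expressing KCNQ1; Medium: assay buffer with matched DMSO; Also added: K+/Tl+ depolarizing stimulus; Dosing: single dose; Timing: dye 90 min, compound 20 min, room temperature; Measured by: kinetic FluxOR thallium fluorescence, 10-s 1-Hz baseline, 110-s post-stimulus read; Read-out: peak-minus-minimum fluorescence over initial fluorescence, negative-control normalized, B-scored.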
KCNK9 block conf: confirmation of human KCNK9 potassium channel inhibitors. shares compounds with KCNK9 inh. HEK293 KCNK9 cells, FluxOR thallium flux fluorescence. inhibition, % at 10 µM. hit rate 43% among 4,900. AID 492992;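 active = thallium signal inhibited by more than 5 SD of the compound-free buffer control wells, on both duplicate plates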;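 note: 0% = assay buffer control wells without compound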
Kir21 sel: mouse Kir2.1 off-target activity of KCNK9 modulators. shares compounds with KCNK9 inh. Kir2.1 cells, FluxOR thallium flux fluorescence. inhibition, % at 10 µM. hit rate 4% among 4,900. AID 492993;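 active = thallium signal drop more than 5 SD beyond the mean of the no-compound control wells, seen in both duplicate plates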;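 note: signal is fluorescence rise after thallium addition divided by baseline fluorescence; plate controls were assay buffer only for no effect and full block by chlorpromazine control for full effect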
HEK293 Tl ctr: second check of KCNK9 modulator effects in non-induced HEK293 cells | shares compounds with KCNK9 inh | FluxOR thallium flux | hit rate 40% among 4,900 | inhibition, % at 10 µM;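 active = thallium signal drop beyond 5 SD of the untreated control mean, on both duplicate plates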;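 note: plate controls were buffer only IC0 wells for no effect and SID17386958 at its maximal inhibitory level for full effect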
An asterisk follows results filed as active; i = inactive; · = no result shown.

SMILES | KCNK3 block | KCNQ1 inh | hERG rescue | KCNK9 inh | KCNQ1 pot | KCNK9 block conf | Kir21 sel | HEK293 Tl ctr
O=C(OCCN1C(=O)c2ccccc2C1=O)c1cc(S(=O)(=O)N2CCOCC2)ccc1F | i | i | -9 | i | i | · | · | ·
CCn1c(SCC(=O)Nc2ccccc2C(=O)OC)nnc1-c1cccc(C)c1 | i | i | -9 | i | i | · | · | ·
CCOC(=O)c1cccc(NC(=O)c2ccc(NC(=O)c3ccco3)cc2)c1 | i | i | -9 | i | i | · | · | ·
COc1ccc(NC(=O)Nc2ccc3c(c2)C(=O)N([C@H](C)CO)C[C@H](C)[C@@H](CN(C)C(=O)NC(C)C)O3)cc1 | i | · | · | · | · | · | · | ·
COc1ccccc1CNC(=O)c1cc(S(=O)(=O)N2CCN(c3ccccc3)CC2)ccc1Cl | i | · | · | · | · | · | · | ·
N#CC(c1ccccc1)c1ccc(C(=O)c2ccc(F)cc2)cc1 (stereo not given) | i | i | -7 | -9.8* | i | 54%* | i | 36%*
C[C@@H]1CN([C@H](C)CO)C(=O)c2cc(NC(=O)c3ccncc3)ccc2O[C@@H]1CN(C)C(=O)Nc1ccccc1 | i | · | · | · | · | · | · | ·
Cc1nc(NCC(c2ccccc2)N(C)C)c2c(C)c(C)sc2n1 (stereo not given) | i | i | -11 | i | i | i | i | i
CCOC(=O)C1=C(C)N=C2SCCC(=O)N2[C@@H]1/C=C/c1ccccc1 | i | i | -10 | i | i | · | · | ·
Cc1cccc(C(=O)N2CCCCCC2)c1 | i | i | -9 | i | i | · | · | ·
Cc1ccc2c(CN3CCN(Cc4ccccc4)CC3)cc(=O)oc2c1C | i | i | -7 | i | i | i | i | i
CCOc1ccc(OCCN2CCCCC2)cc1 | i | i | -4 | i | i | · | · | ·
O=C(NCCN1C(=O)S/C(=C\c2ccc(OC(F)F)cc2)C1=O)C1=COCCO1 | i | i | -9 | i | i | i | i | i
CN(c1ccc(C(=O)NCc2ccc3c(c2)OCO3)cc1)S(=O)(=O)c1ccccc1 | i | i | -12 | i | i | · | · | ·
CCOc1ccccc1OCCOCCOc1ccccc1[N+](=O)[O-] | i | i | -13 | i | i | i | i | i
Cc1ccc(C(=O)NNC(=O)c2ccoc2C)s1 | i | · | · | · | · | · | · | ·
Cc1[nH]c2ccc(F)cc2c1CCN(Cc1cccnc1)C(=S)Nc1cccc(F)c1 | i | i | -6 | -9.1* | i | 42%* | i | 44%*
COc1ccc(C)cc1NC(=O)C(OC(=O)c1ccc(Cl)c(S(=O)(=O)N(C)c2ccccc2)c1)c1ccccc1 (stereo not given) | -9.8* | i | -6 | -9.6* | i | 42%* | i | i
N#CC(c1ccc(F)cc1)c1ccc(C(=O)c2ccccc2)cc1 (stereo not given) | i | i | -11 | i | i | · | · | ·
O=C(OCCSCCOC(=O)C1CC=CCC1)C1CC=CCC1 (stereo not given) | i | · | · | · | · | · | · | ·
COCCOc1cc(NC(=O)c2sccc2Oc2ccc([N+](=O)[O-])cc2F)c(Cl)cc1Cl | i | 9* | -5 | i | i | i | i | i
CC(C)[C@H](NC(=O)c1ccccc1)C(=O)OCC(=O)N1CC(=O)Nc2ccccc21 | i | i | -8 | i | i | · | · | ·
CCN(C[C@H]1N[C@@](C)(C(=O)OC)[C@H]2C(=O)N(Cc3ccccc3)C(=O)[C@@H]12)C(=O)Nc1ccc(Cl)cc1 | i | · | · | · | · | · | · | ·
CCOC(=O)c1ccccc1NC(=O)c1cn(-c2ccc(C)c(C)c2)c(=O)c2ccccc12 | i | i | -25 | i | i | · | · | ·
Cc1cc(NC(=O)CCC(=O)N(CC(=O)NC2CCCC2)c2ccc(F)c(Cl)c2)no1 | i | i | -9 | i | i | · | · | ·
SMILES | KCNK3 block | KCNQ1 inh | hERG rescue | KCNK9 inh | KCNQ1 pot | KCNK9 block conf | Kir21 sel | HEK293 Tl ctr
CCCCOC(=O)Nc1nnc(SCCOc2ccc(C)cc2)s1 | i | i | -13 | i | i | i | i | i
Cc1n[nH]c(C)c1CN(C)C(=O)C1CCC(=O)N(CC2CCCCC2)C1 (stereo not given) | i | i | -6 | i | i | · | · | ·
Cc1cc(C)n2nc(C(=O)OCC(=O)N(Cc3ccccc3)C(C)C)nc2n1 | i | · | · | · | · | · | · | ·
N#Cc1cccc(NC(=O)c2ccccc2C(=O)O)c1 | i | i | -7 | i | i | · | · | ·
O=[N+]([O-])c1cc(/C=N/OCc2c(Cl)cccc2Cl)ccc1N1CCOCC1 | i | i | -14 | i | i | i | i | i
COc1ccccc1C/C(N)=N/OC(=O)COc1ccc2ccccc2c1 | i | i | -5 | i | i | i | i | i
C=CCSc1nccc(-c2cc(Cl)sc2Cl)n1 | i | i | -5 | i | i | · | · | ·
CCc1ccccc1NC(=O)/C(C#N)=C\c1ccc(Sc2ccccc2)o1 | -9.4* | i | -3 | -11* | i | 40%* | i | 49%*
CCc1ccccc1NC(=O)/C(C#N)=C/c1ccc(Sc2ccccc2)o1 | i | i | -7 | -14* | i | 53%* | i | 51%*
CCCCCc1ccc(OCCOCCn2c[n+](C)c3ccccc32)c(CCCCC)c1 | i | 7* | -29 | -8.4* | i | 53%* | 61%* | i
COc1ccc(-c2nc(NC(=O)c3c(C)noc3C)sc2C)cc1 | i | · | · | · | · | · | · | ·
CCn1ncc(Cl)c1C(=O)Nc1cc(Cl)ccc1Cl | i | i | -11 | i | i | · | · | ·
CNc1ccc(/C=C/C(=O)c2cccc3ccccc23)cc1[N+](=O)[O-] | i | i | -12 | -11* | i | 48%* | i | 36%*
Cc1ccc(-c2c(C)sc3ncn(CC(=O)N4CCOCC4)c(=O)c23)cc1C | i | i | -12 | i | i | i | i | i
Fc1ccc(Cn2nnnc2C(c2ccc(Cl)cc2)N2CCSCC2)cc1 (stereo not given) | i | i | -8 | -9.4* | i | 40%* | i | 44%*
COC(=O)c1cc2occc2n1Cc1nc(-c2cccc(Cl)c2)oc1C | i | i | -9 | -9.3* | i | i | i | 24%*
O=C(OCc1nnc(-c2ccccc2)o1)c1ccccc1 | i | i | -9 | i | i | · | · | ·
